Results reported in PMC6057476 (ACS chemical biology, 2018).

Assays:
Format in all cases: cell-based
[1] = system: transcriptome of MCF-7 cells; assay: RNA-Seq global gene expression; details: MCF-7, RNA-Seq; 10 nM E2 + 1 μM 4OHT or 15 μM R4K1
[2] = system: ER-regulated genes PTGES, PR, PS2, EGR3, IGFBP4 in MCF-7 cells; assay: RT-qPCR of ER-regulated native genes, MCF-7; details: 10 nM E2, 2 hrs
In short: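 MCF-7 cells in charcoal-dextran-stripped 5% FBS were pretreated with test compound (15 μM, 24 h), 4-hydroxytamoxifen (1 μM, 2 h) or DMSO, then with 10 nM 17β-estradiol for 2 h. Total RNA was assayed by RT-qPCR, normalised to 36B4 and converted to fold change versus DMSO vehicle by ΔΔCt. Error bars are SD.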

MCF-7 cells = assay: Proliferation assay; details: 10 nM estradiol, 24 hours
In short: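 MCF-7 cells in charcoal-dextran-stripped 5% FBS were given vehicle or 15 μM test compound, with or without 10 nM estradiol, starting on day 3. Cells were counted 24 h later by brightfield imaging cytometry. Fold change was taken versus vehicle control over three independent experiments, with error bars as SD.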

Compound	reversal of E2-regulated genes of cluster 2 (226 genes) [1]	reversal of E2-regulated genes of cluster 3 (87 genes) [1]	expression of five ER-regulated genes, estradiol [2]	proliferation of MCF-7 cells, estradiol (MCF-7 cells)
CC/C(=C(\c1ccc(O)cc1)c1ccc(OCCN(C)C)cc1)c1ccccc1 [4OHT, 4-hydroxytamoxifen]	reversed fully	reversed fully	–	–
C[C@]12CC[C@@H]3c4ccc(O)cc4CC[C@H]3[C@@H]1CC[C@@H]2O [Estradiol, 17β-estradiol]	–	–	induced expression of each of the five genes	stimulated proliferation
